Bioassay records (PubChem)
The list is not random: actives were taken first. Their share in the collection is about 4.3%.
SUMO HTRF inh – inhibitors of human SUMOylation (UBC9). inhibition, % at 35 µM. 290,000 compounds, 0.36% hits. P63279. HTRF SUMOylation assay, SAE1/SAE2 + UBC9, in vitro. AID 2006; in the data active means inhibition above about 50%, passing the limit was not always enough; inconclusive means no clear call, values can overlap the other calls
Target sequence (P63279 whole entry, looked up): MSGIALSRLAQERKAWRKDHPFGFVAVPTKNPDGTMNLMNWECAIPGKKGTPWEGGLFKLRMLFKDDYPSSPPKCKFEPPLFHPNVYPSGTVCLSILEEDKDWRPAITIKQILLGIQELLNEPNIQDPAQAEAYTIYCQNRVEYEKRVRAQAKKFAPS
PREPL inhibitor – inhibitors of human prolyl oligopeptidase-like enzyme PREPL; recombinant PREPL, fluorescence polarization activity-based probe; 320,000 compounds, 0.68% hits; AID 2751; inhibition, % at 5.96 µM; Q4J6C6; in the data active means inhibition above about 43%;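 further: 0% = enzyme with DMSO and 100% = wells lacking enzyme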
ALR H2O2 inh – human ALR oxidase inhibition via reduced H2O2. P55789. purified ALR, DTT oxidation, H2O2 HRP-luminol luminescence. inhibition, % (test concentration not listed). 290,000 compounds, 3.8% hits;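 active means mean replicate inhibition above about 79%, with every replicate also reaching it, limit read from the data; inconclusive means only one of the two criteria met; inactive means mean below limit and not every replicate reaching it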
Target sequence (P55789 whole entry, looked up): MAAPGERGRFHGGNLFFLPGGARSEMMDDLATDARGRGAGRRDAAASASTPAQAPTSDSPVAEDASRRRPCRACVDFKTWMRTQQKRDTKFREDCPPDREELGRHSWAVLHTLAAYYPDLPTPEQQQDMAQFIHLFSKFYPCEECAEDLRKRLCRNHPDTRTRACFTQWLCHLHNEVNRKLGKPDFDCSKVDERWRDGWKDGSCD
RBBP9 inhibitor – blocks human serine hydrolase RBBP9; recombinant RBBP9, FP-Rh probe fluorescence polarization; inhibition, % at 7.94 µM; 220,000 compounds, 0.2% hits;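 active means inhibition above the campaign mean of all tested compounds plus 3 SD, cut at about 14% in these data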;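 further: plate controls were DMSO wells with RBBP9 for no effect and wells lacking RBBP9 protein for full effect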
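Measured by – fluorescence polarization · Test system – RBBP9 protein · Input – 2.5 µM RBBP9 dispensing solution, before mixing · Measure – percent inhibition from mP, scaled between DMSO and no-protein wells · Benchmarks – DMSO-treated enzyme wells and wells lacking RBBP9 · Times – preincubation 30 min plus labeling 45 min at 25 °C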
UBC13 inh – human UBC13 polyubiquitination inhibition; inhibition, % at 20 µM; 330,000 compounds, 0.47% hits; AID 485273; UBC13 polyubiquitin chain formation, TR-FRET; P61088; in the data active means inhibition above about 45%, passing the limit was not always enough; inconclusive means no clear call, values can overlap the other calls
Rin1 Abl inh – inhibitors of human Rin1-Abl protein interaction. AID 588664. TR-FRET Rin1/Abl binding, biochemical. 360,000 compounds, 0.4% hits. inhibition, % at 7.35 µM. P00519+Q13671; in the data active means inhibition above about 5%, passing the limit was not always enough
The depositor's hits bear a star.

How did O=C(COc1ccccc1Cl)N1CCCC(N2CCN(c3ccc(F)cc3)CC2)C1 (centres undefined) do in these assays?
SUMO HTRF inh: -9; PREPL inhibitor: -24; ALR H2O2 inh: 10; UBC13 inh: 8; Rin1 Abl inh: 0

What do the screens show for `O=c1oc2ccccc2c(O)c1[C@H]1c2ccc(O)cc2Oc2c1c(=O)oc1ccccc21`?
SUMO HTRF inh: 12; PREPL inhibitor: 1; ALR H2O2 inh: 98*; RBBP9 inhibitor: -10; UBC13 inh: inconclusive; Rin1 Abl inh: -28

How did CCN(CC)C(=O)c1ccc2c(c1)C1C=CCC1C(C(=O)O)N2 (centres undefined) do in these assays?
SUMO HTRF inh: 29; ALR H2O2 inh: -33; UBC13 inh: -25; Rin1 Abl inh: 7

Results for CCC(=NCc1ccc2c(c1)OCO2)c1c(O)n(C2CCCCC2)c(=O)[nH]c1=O ?
SUMO HTRF inh: 1; PREPL inhibitor: 45*; ALR H2O2 inh: -3; RBBP9 inhibitor: -6; UBC13 inh: 6; Rin1 Abl inh: -1

Results for COc1ccc(-c2nc(CSCC(=O)N3CCC4(CC3)OCCO4)c(C)o2)cc1OC ?
SUMO HTRF inh: 5; PREPL inhibitor: 16; ALR H2O2 inh: 100*; RBBP9 inhibitor: -7; UBC13 inh: -8; Rin1 Abl inh: 1

What do the screens show for `O=c1c2ccccc2nc(CSc2ncnc3nc[nH]c23)n1-c1ccccc1Cl`?
SUMO HTRF inh: 8; PREPL inhibitor: 13; ALR H2O2 inh: -5; RBBP9 inhibitor: -13; UBC13 inh: -5; Rin1 Abl inh: -2

Results for Cn1c(O)c(C(=Nc2ccccc2)SCc2ccc(Cl)cc2)c(=O)n(C)c1=O ?
SUMO HTRF inh: 14; PREPL inhibitor: 0; ALR H2O2 inh: 98*; RBBP9 inhibitor: 0; UBC13 inh: -2; Rin1 Abl inh: 3

How did C[C@]12CCC3C(CC[C@H]4C[C@H](O)CC[C@]34C)C1[C@@H](O)C[C@@H]2O (some centres undefined) do in these assays?
PREPL inhibitor: 6; ALR H2O2 inh: -1; UBC13 inh: -19; Rin1 Abl inh: 2

What do the screens show for `Cc1ccc2[nH]c(C)c(CCNCc3cccnc3)c2c1`?
SUMO HTRF inh: 20; PREPL inhibitor: 19; ALR H2O2 inh: 34; UBC13 inh: -8; Rin1 Abl inh: -1

Results for COP(=O)(OC)C(O)C(Cl)(Cl)Cl (centres undefined) ?
SUMO HTRF inh: -24; PREPL inhibitor: -2; ALR H2O2 inh: -9; RBBP9 inhibitor: -9; UBC13 inh: 1

What do the screens show for `CC(Cc1ccccc1Sc1ccccc1O)N(C)C` (centres undefined)?
SUMO HTRF inh: 8; PREPL inhibitor: -1; ALR H2O2 inh: 98*; RBBP9 inhibitor: -6; UBC13 inh: 2; Rin1 Abl inh: 2

How did O=C(O)CCn1cc(C=C2C(=O)NC(=O)NC2=O)c(-c2ccc(Br)cc2)n1 do in these assays?
SUMO HTRF inh: 73; PREPL inhibitor: -3; ALR H2O2 inh: 87*; RBBP9 inhibitor: -10; UBC13 inh: -2; Rin1 Abl inh: -1

Results for Nc1ccc2nonc2c1[N+](=O)[O-] ?
SUMO HTRF inh: 8; PREPL inhibitor: 5; ALR H2O2 inh: -25; RBBP9 inhibitor: 2; UBC13 inh: -59; Rin1 Abl inh: -8

Results for CCC(C)N1C(=O)/C(=C/c2ccc3c(c2)CCN3CCCCl)C(=O)NC1=S (centres undefined) ?
SUMO HTRF inh: 0; PREPL inhibitor: 12; ALR H2O2 inh: 98*; RBBP9 inhibitor: 0; Rin1 Abl inh: -1

How did COC(=O)C1=C(c2ccc(F)cc2F)C[C@@H]2CC[C@H]1N2C(=O)N1CCC(O)(c2ccc(Cl)cc2)CC1 do in these assays?
PREPL inhibitor: 11; ALR H2O2 inh: 0; UBC13 inh: 1; Rin1 Abl inh: 1

Results for CN1CCN(c2ccc(N)cc2)CC1 ?
SUMO HTRF inh: -10; PREPL inhibitor: 17; ALR H2O2 inh: 99*; RBBP9 inhibitor: -7; UBC13 inh: 39; Rin1 Abl inh: -2

How did COC(=O)CSC1=NP(=S)(SCC(=O)OC)N2CCCC2=C1C#N (centres undefined) do in these assays?
SUMO HTRF inh: 1; PREPL inhibitor: 5; ALR H2O2 inh: 98*; RBBP9 inhibitor: 0; UBC13 inh: 4; Rin1 Abl inh: -2

How did O=C(CCl)NCC1CCCO1 (centres undefined) do in these assays?
SUMO HTRF inh: 11; PREPL inhibitor: 1; RBBP9 inhibitor: -9; UBC13 inh: -17; Rin1 Abl inh: -7
